Data from ChEMBL document CHEMBL2062403, “Disulfide prodrugs of albitiazolium (T3/SAR97276): synthesis and biological activities” (J Med Chem, 2012).
pIC50: −log10 of the molar value.

Tests used:
[1] = tested on: Plasmodium falciparum; test: Antiplasmodial activity against Plasmodium falciparum assessed as inhibition of [3H]hypoxanthine incorporation after 48 hrs; type: functional, organism-based
In short: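 P. falciparum Nigerian strain blood stages, modified Desjardins microtiter test; drug contact one parasite cycle (48 h); growth read as [³H]hypoxanthine incorporation into nucleic acids; IC50 = concentration giving 50% growth inhibition.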

[2] = tested on: Plasmodium vinckei petteri; test: Antimalarial activity against Plasmodium vinckei petteri 279BY infected in ip dosed Swiss mouse assessed as reduction in parasitemia administered QD for 4 days measured on day 5; type: functional
In short: (§1)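 P. vinckei-infected mice, 4-day suppressive test, dosing once daily for 4 days by ip or oral route; vehicle DMSO for both routes except some compounds given in 0.9% NaCl (ip) or water (po); ED50 = dose inhibiting in vivo parasite growth by 50%.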

[3] = tested on: Plasmodium vinckei petteri; test: Antimalarial activity against Plasmodium vinckei petteri 279BY infected in po dosed Swiss mouse assessed as reduction in parasitemia administered QD for 4 days measured on day 5; type: functional; in short: as §1
[4] = tested on: Mus musculus; test: Prodrug conversion in ip dosed Swiss mouse assessed as albitiazolium bromide formation administered QD for 4 days; type: ADME, organism-based; settings: in vivo, 96 h
[5] = tested on: Plasmodium vinckei petteri; test: Ratio of ED50 for Plasmodium vinckei petteri 279BY infected in […] dosed Swiss mouse; type: functional
[6] = Aqueous solubility of the compound; type: physicochemical; settings: water
[7] = tested on: Mus musculus; test: Prodrug conversion in po dosed Swiss mouse assessed as albitiazolium bromide formation administered QD for 4 days; type: ADME, organism-based; settings: in vivo, 96 h

| pIC50 [1] | Drug metabolism [4] | solubility [6] | Drug metabolism [7] | Structure (SMILES) | ED50 [2] | ED50 [3] | Ratio ED50 [5] |
| --- | --- | --- | --- | --- | --- | --- | --- |
| 6.80 | Active |  |  | CSS/C(CCOC(=O)[C@@H](N)C(C)C)=C(/C)N(C=O)CCCCCCCCCCCCN(C=O)/C(C)=C(/CCOC(=O)[C@@H](N)C(C)C)SSC.Cl | 1 mg/kg | 58 mg/kg | 1.7 |
| 7.19 | Active |  |  | C/C1=C(\CCO)SS/C(CCO)=C(/C)N(C=O)CCCCCCCCCCCCN1C=O | 0.9 mg/kg | 22 mg/kg |  |
|  |  |  |  | Cc1c(CCO)sc[n+]1CCCCCCCCCCCC[n+]1csc(CCO)c1C.[Br-].[Br-] [ALBITIAZOLIUM BROMIDE] | 0.2 mg/kg | 13 mg/kg | 1.5 |
| 6.23 | Active |  |  | C/C1=C(\CCOC(=O)[C@@H](N)C(C)C)SS/C(CCOC(=O)[C@@H](N)C(C)C)=C(/C)N(C=O)CCCCCCCCCCCCN1C=O.Cl | 1 mg/kg | 37 mg/kg | 4.1 |
| 8.89 | Active |  |  | CCCSS/C(CCO)=C(/C)N(C=O)CCCCCCCCCCCCN(C=O)/C(C)=C(/CCO)SSCCC | 0.5 mg/kg | > 54 mg/kg |  |
| 5.36 | Active |  |  | C/C(=C(\CCOP(=O)([O-])[O-])SSCc1ccccc1)N(C=O)CCCCCCCCCCCCN(C=O)/C(C)=C(/CCOP(=O)([O-])[O-])SSCc1ccccc1.[Li+].[Li+].[Li+].[Li+] | 3 mg/kg | > 90 mg/kg |  |
| 7.21 |  |  |  | CCOP(=O)(OCC)OCC/C(SSCC)=C(\C)N(C=O)CCCCCCCCCCCCN(C=O)/C(C)=C(/CCOP(=O)(OCC)OCC)SSCC | > 1 mg/kg | > 90 mg/kg |  |
| 7.84 | Active |  |  | C/C(=C(\CCO)SSCc1ccccc1)N(C=O)CCCCCCCCCCCCN(C=O)/C(C)=C(/CCO)SSCc1ccccc1 | 1.3 mg/kg | 80 mg/kg | 1.6 |
| 8.18 |  |  |  | Cc1c(CCOP(=O)(O)O)sc[n+]1CCCCCCCCCCCC[n+]1csc(CCOP(=O)(O)O)c1C | 0.34 mg/kg | 34 mg/kg | 1 |
| 8.27 | Active |  |  | CCSS/C(CCO)=C(/C)N(C=O)CCCCCCCCCCCCN(C=O)/C(C)=C(/CCO)SSCC | 1.1 mg/kg | 44 mg/kg | 2.5 |
| 6.89 | Active | 27 mg/mL |  | C/C1=C(\CCOC(=O)[C@@H](N)CCCCN)SS/C(CCOC(=O)[C@@H](N)CCCCN)=C(/C)N(C=O)CCCCCCCCCCCCN1C=O.Cl.Cl | 0.9 mg/kg | 50 mg/kg | 1.8 |
| 6.92 | Active | 27 mg/mL |  | CSS/C(CCOC(=O)[C@@H](N)CCCCN)=C(/C)N(C=O)CCCCCCCCCCCCN(C=O)/C(C)=C(/CCOC(=O)[C@@H](N)CCCCN)SSC.Cl.Cl | 1 mg/kg | 44 mg/kg | 2.3 |
| 5.24 | Active |  |  | CCSS/C(CCOP(=O)([O-])[O-])=C(/C)N(C=O)CCCCCCCCCCCCN(C=O)/C(C)=C(/CCOP(=O)([O-])[O-])SSCC.[Li+].[Li+].[Li+].[Li+] | 1.1 mg/kg | 60 mg/kg | 1.8 |
|  |  |  |  | CCN(CC)CCCC(C)Nc1ccnc2cc(Cl)ccc12 (centres undefined) [CHLOROQUINE] | 1.1 mg/kg | 3.4 mg/kg |  |
| 8.22 | Active |  | Active | CSS/C(CCO)=C(/C)N(C=O)CCCCCCCCCCCCN(C=O)/C(C)=C(/CCO)SSC | 0.4 mg/kg | 15 mg/kg | 2.7 |
| 7.62 | Active |  |  | CC(=O)OCC/C1=C(\C)N(C=O)CCCCCCCCCCCCN(C=O)/C(C)=C(/CCOC(C)=O)SS1 | 1 mg/kg | 7.3 mg/kg | 13.7 |

| Structure (SMILES) | pIC50 [1] | Drug metabolism [4] | solubility [6] | Drug metabolism [7] | ED50 [2] | ED50 [3] | Ratio ED50 [5] |
| --- | --- | --- | --- | --- | --- | --- | --- |
| CCSS/C(CCOP1(=O)OCc2ccccc2O1)=C(/C)N(C=O)CCCCCCCCCCCCN(C=O)/C(C)=C(/CCOP1(=O)OCc2ccccc2O1)SSCC (centres undefined) | 6.28 | Active |  |  | 5 mg/kg | > 90 mg/kg |  |
| C/C(=C(\CCOP1(=O)OCc2ccccc2O1)SSCc1ccccc1)N(C=O)CCCCCCCCCCCCN(C=O)/C(C)=C(/CCOP1(=O)OCc2ccccc2O1)SSCc1ccccc1 (centres undefined) | 6.06 |  |  |  | > 5 mg/kg | > 90 mg/kg |  |
